{
  "source": "paper PMC10676332",
  "about": "(Drugs in R&D, 2023)",
  "key": {"[1]": {"details": "cited from earlier work"}, "[2]": {"biological_target": "wild-type and mutant ROS1", "details": "preclinical data; cited from earlier work"}, "ALK-positive NSCLC": {"system": "ALK-positive NSCLC", "details": "cited from earlier work; for Objective response rate (ORR): phase I; for IRC-assessed ORR: phase II"}, "[3]": {"details": "single 160 mg dose, fasted, cited from earlier work"}, "[4]": {"type": "in vivo, human", "details": "160 mg single oral dose", "in_short": "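Healthy adults randomized 1:1 to fasted-fed or fed-fasted sequence, 14-day washout; ≥10-h overnight fast pre-dose, no drinking 1 h before to 2 h after, fasting 4 h post-dose. Plasma sampled pre-dose to 168 h, spun 1700g, 2–8 °C, 10 min, kept −70 °C; validated LC-MS/MS; non-compartmental parameters. Ln-transformed Cmax/AUC in linear mixed model; fed/fasted GMR with 90% CI, limits 0.80–1.25.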"}, "HCC78 cells": {"system": "HCC78 cells", "details": "cited from earlier work"}, "Safety assessment": {"assay": "Safety assessment", "type": "in vivo, human", "in_short": "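Randomized crossover in healthy adults (fasted-fed or fed-fasted, 14-day washout). A TEAE counted any AE absent before dosing, or pre-existing and worsening in intensity or frequency after dosing. AEs graded; serious AEs and discontinuations recorded. Analysis set: every subject receiving at least one dose.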"}, "[5]": {"assay": "Metabolism in human liver microsomes", "type": "in vitro ADME"}, "Caco-2": {"system": "Caco-2", "assay": "Caco-2 permeability assay", "type": "in vitro ADME", "details": "Caco-2, concentrations 2.00 to 50.0 µM"}, "[6]": {"system": "ROS1 wild-type and G2032R mutant xenograft models", "details": "cited from earlier work"}, "In vitro solubility": {"assay": "In vitro solubility", "type": "physicochemical"}, "[7]": {"system": "BaF3 cells expressing ROS1 fusion wild-type and resistance mutants", "details": "cited from earlier work"}, "ALK": {"biological_target": "ALK", "details": "preclinical data; cited from earlier work"}, "[8]": {"details": "oral administration with food vs fasted; cited from earlier work"}, "[9]": {"details": "oral 20–210 mg/day, ALK-positive NSCLC patients"}, "[10]": {"details": "160 mg single dose, fed (high-fat meal)"}},
  "note": "Read-outs that look alike come from different tables or passages of the source.",
  "data": [
    {"smiles": "COc1cc(N2CCC(N3CCN(C)CC3)CC2)ccc1Nc1ncc(Cl)c(Nc2ccccc2P(C)(C)=O)n1", "note": "[brigatinib]", "values": [
      {"measurement": "BCS class", "setting": "[1]; approved ALK and ROS1 TKIs", "value": "BCS class I"}
    ]},
    {"smiles": "Cc1cc(Nc2ncc(Cl)c(Nc3ccccc3S(=O)(=O)C(C)C)n2)c2c(c1C1CCN(C)CC1)C[C@@H](C)O2", "note": "[SAF-189s]", "values": [
      {"measurement": "IC50 against wild-type and mutant ROS1 kinase activity", "setting": "[2]", "value": "sub-nanomolar to nanomolar"},
      {"measurement": "Anti-tumor efficacy", "setting": "ALK-positive NSCLC; [9]", "value": "promising anti-tumor efficacy"},
      {"measurement": "Intracranial activity", "setting": "ALK-positive NSCLC; [9]", "value": "had intracranial activity"},
      {"measurement": "Tolerability", "setting": "ALK-positive NSCLC; oral 20–210 mg/day, fasted state, ALK-positive NSCLC patients", "value": "well tolerated"},
      {"measurement": "Objective response rate (ORR)", "setting": "ALK-positive NSCLC; ALK inhibitor-naive subgroup (8/11)", "value": 72.7, "unit": "%"},
      {"measurement": "Objective response rate (ORR)", "setting": "ALK-positive NSCLC; all patients (28/45), oral 20–210 mg/day, fasted", "value": 62.2, "unit": "%"},
      {"measurement": "Objective response rate (ORR)", "setting": "ALK-positive NSCLC; brain metastases subgroup (17/27)", "value": 63.0, "unit": "%"},
      {"measurement": "IRC-assessed ORR", "setting": "ALK-positive NSCLC; ALK inhibitor-naive patients (95/104)", "value": 91.3, "unit": "%"},
      {"measurement": "IRC-assessed ORR", "setting": "ALK-positive NSCLC; all patients (116/150)", "value": 77.3, "unit": "%"},
      {"measurement": "IRC-assessed ORR", "setting": "ALK-positive NSCLC; brain metastases subgroup (50/71)", "value": 70.4, "unit": "%"},
      {"measurement": "IRC-assessed ORR", "setting": "ALK-positive NSCLC; crizotinib-pretreated group (17/26)", "value": 65.4, "unit": "%"},
      {"measurement": "Tolerability of single doses", "setting": "ALK-positive NSCLC; single doses of 160 mg, most AEs Grade 1 or 2", "value": "generally well tolerated"},
      {"measurement": "AUC0-∞, geometric mean (CV%)", "setting": "[3]; nine patients", "value": "1970 (30.0) ng·h/mL"},
      {"measurement": "Cmax, geometric mean (CV%)", "setting": "[3]; nine patients", "value": "41.9 (27.0) ng/mL"},
      {"measurement": "t½, geometric mean (CV%)", "setting": "[3]; nine patients", "value": "39.3 (25.6) h"},
      {"measurement": "Median tmax", "setting": "[3]; patients", "value": 3.0, "unit": "h"},
      {"measurement": "Effect of high-fat meal on the PK profile", "setting": "[4]; fed vs fasted", "value": "minimal effect"},
      {"measurement": "Geometric mean ratio: fed/fasted, AUC0-t", "setting": "[4]; n = 23", "value": 105.1, "unit": "%"},
      {"measurement": "Geometric mean ratio: fed/fasted, AUC0-∞", "setting": "[4]; n = 23", "value": 105.5, "unit": "%"},
      {"measurement": "Geometric mean ratio: fed/fasted, Cmax", "setting": "[4]; n = 23", "value": 109.1, "unit": "%"},
      {"measurement": "Inhibition of cell proliferation", "setting": "HCC78 cells", "value": "potent inhibition"},
      {"measurement": "BCS class", "setting": "[1]; low solubility and low gastrointestinal permeability", "value": "class IV"},
      {"measurement": "Incidence of TEAEs", "setting": "Safety assessment; 160 mg single dose, fasted", "value": 54.2, "unit": "%"},
      {"measurement": "Incidence of gastrointestinal disorders", "setting": "Safety assessment; 160 mg single dose, fasted", "value": 41.7, "unit": "%"},
      {"measurement": "Incidence of headache", "setting": "Safety assessment; 160 mg single dose, fasted", "value": 12.5, "unit": "%"},
      {"measurement": "Serious AEs", "setting": "Safety assessment; 160 mg single dose, fasted and fed", "value": "no serious AEs were reported"},
      {"measurement": "Incidence of TEAEs", "setting": "Safety assessment; [10]", "value": 29.2, "unit": "%"},
      {"measurement": "Incidence of gastrointestinal disorders", "setting": "Safety assessment; [10]", "value": 4.2, "unit": "%"},
      {"measurement": "Incidence of headache", "setting": "Safety assessment; [10]", "value": 0.0, "unit": "%"},
      {"measurement": "Discontinuation of the study due to an AE", "setting": "Safety assessment; 160 mg single dose, Grade 1 vomiting", "value": "Only one volunteer"},
      {"measurement": "Tolerability", "setting": "Safety assessment; single doses of 160 mg, healthy volunteers", "value": "generally well tolerated"},
      {"measurement": "Main metabolizing enzyme", "setting": "[5]", "value": "mainly metabolized by cytochrome P450 3A4 (CYP3A4)"},
      {"measurement": "Drug efflux", "setting": "Caco-2", "value": "evidence of drug efflux"},
      {"measurement": "Permeability", "setting": "Caco-2", "value": "low permeability"},
      {"measurement": "Growth of xenograft models", "setting": "[6]", "value": "inhibited growth"},
      {"measurement": "Solubility", "setting": "In vitro solubility; 0.1 mol/L hydrochloric acid, in vitro", "value": "slightly soluble"},
      {"measurement": "Solubility", "setting": "In vitro solubility; pH 6.8, in vitro", "value": "poor solubility"},
      {"measurement": "Inhibition of cell proliferation", "setting": "[7]", "value": "potent inhibition"},
      {"measurement": "IC50 against ALK kinase activity", "setting": "ALK", "value": "sub-nanomolar to nanomolar"}
    ]},
    {"smiles": "C[C@@H](Oc1cc(-c2cnn(C3CCNCC3)c2)cnc1N)c1c(Cl)ccc(F)c1Cl", "note": "[crizotinib]", "values": [
      {"measurement": "BCS class", "setting": "[1]; approved ALK and ROS1 TKIs", "value": "BCS class IV"}
    ]},
    {"smiles": "Cc1cc(Nc2ncc(Cl)c(Nc3ccccc3S(=O)(=O)C(C)C)n2)c(OC(C)C)cc1C1CCNCC1", "note": "[ceritinib]", "values": [
      {"measurement": "Effect of food on drug exposure / PK", "setting": "[8]", "value": "improved exposure"},
      {"measurement": "Effect of food on safety", "setting": "[8]", "value": "improved exposure and safety with food"},
      {"measurement": "BCS class", "setting": "[1]; approved ALK and ROS1 TKIs", "value": "BCS class IV"}
    ]},
    {"smiles": "CCc1cc2c(cc1N1CCC(N3CCOCC3)CC1)C(C)(C)c1[nH]c3cc(C#N)ccc3c1C2=O", "note": "[alectinib]", "values": [
      {"measurement": "BCS class", "setting": "[1]; approved ALK and ROS1 TKIs", "value": "BCS class IV"}
    ]},
    {"smiles": "CN1CCN(c2ccc(C(=O)Nc3n[nH]c4ccc(Cc5cc(F)cc(F)c5)cc34)c(NC3CCOCC3)c2)CC1", "note": "[entrectinib]", "values": [
      {"measurement": "BCS class", "setting": "[1]; approved ALK and ROS1 TKIs", "value": "BCS class II"}
    ]},
    {"smiles": "C[C@H]1Oc2cc(cnc2N)-c2c(nn(C)c2C#N)CN(C)C(=O)c2ccc(F)cc21", "note": "[lorlatinib]", "values": [
      {"measurement": "BCS class", "setting": "[1]; approved ALK and ROS1 TKIs", "value": "BCS class IV"}
    ]}
  ]
}
